This note sets out measurements from ChEMBL document CHEMBL1131385, “Does the anti-hepatitis B virus activity of (+)-5'-noraristeromycin exist in its 4'-epimer and 4'-deoxygenated derivatives?” (J Med Chem, 1998).

The test system of test [1] is Hepatoblastoma cell line. In words: Cytotoxic concentration against Hepatitis B virus in human hepatoblastoma cell line. The test is classed as functional.
The subject of test [2] is Hepatoblastoma cell line. In words: (§1) Effective concentration against Hepatitis B virus in human hepatoblastoma cell line. It counts as functional, cell-based. In outline:
(§2)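 Confluent cultures of the human hepatoblastoma line 2.2.15, which chronically produces HBV, were used to measure inhibition of HBV replication. Cells got nine consecutive daily doses of agent, with the medium removed each day.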

Test [3] concerns Hepatoblastoma cell line. Described as §1. The test is classed as functional. In outline:
as §2

Test [4] in a line: Selectivity index was evaluated [Selectivity = (CC50 / EC50) against Hepatitis B virus in human hepatoblastoma cell line]. It counts as functional.

pEC50: −log10 of the molar value.

By CC50 is commonly meant the concentration giving 50% cytotoxicity. Lower therefore signals harm at low concentration. Usually pEC50 stands for −log10 of the EC50, conventionally taken in molar units. Usually EC90 stands for the concentration at which the effect reaches the 90% level. Higher therefore signals a need for much substance. With `Nc1ncnc2c1ncn2[C@H]1C[C@@H](O)[C@H](O)[C@@H]1O`, the CC50 in test [1] is 1880 µM. For the same compound, the negative-log EC50 (pEC50) in test [2] is less than 5.00. This compound yielded a concentration for an effect of 90% (EC90) in test [3] greater than 10000 nM.
In test [4], `Nc1ncnc2c1ncn2[C@H]1C=C[C@H](O)[C@@H]1O` showed an SI of 232. Further, the cytotoxic concentration (CC50) in test [1] turned out to be 325 µM. The negative logarithm of the EC50 (pEC50) in test [2] is 6.84. In addition, the concentration for an effect of 90% (EC90) in test [3] worked out at 1400 nM.
On the same counts, the results for `Nc1ncnc2c1ncn2[C@@H]1CC[C@@H](O)[C@H]1O` are 95, 93 µM, 6.92 and 978 nM.
In test [1], `COC1CC(n2cnc3c(N)ncnc32)C(O)C1O` (configuration not stated) registered a CC50 greater than 1000 µM. This compound also had a pEC50 in test [2] of less than 5.00. The compound also registered a concentration for an effect of 90% (EC90) in test [3] greater than 10000 nM.
For `Nc1ccn([C@@H]2CS[C@H](CO)O2)c(=O)n1` [LAMIVUDINE], the SI in test [4] was found to be 9014. In addition, in test [1], half-maximal cytotoxicity (CC50) was put at 1880 µM. The compound further gave a pEC50 in test [2] of 7.15. Further, the 90% effect level in test [3] (EC90) was put at 209 nM.
Consider `Nc1ncnc2c1ncn2[C@@H]1C[C@H](O)[C@@H](O)[C@H]1O` [NORARISTEROMYCIN], for which, in test [4], the SI is recorded as 46. Besides, in test [1], the midpoint of cytotoxicity, the CC50, lay at 446 µM. Further, in test [2], the pEC50 was 5.85. In test [3], this compound displayed a 90% effect concentration (EC90) of 9600 nM.
